Source: paper PMC3954503 (Journal of Medicinal Chemistry, 2014)
Where two headings read alike, the source gives them in different places.

What was measured:
[1] = tested on: HIV-1 FSS RNA upper stem-loop; test: SPR binding to immobilized HIV-1 FSS RNA upper stem-loop; conditions: for increased affinity over 2 and 3 / weaker binding / decrease in affinity relative to dimers 4 and 5: SPR KD ratio
In short: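 Streptavidin (about 2000 RU) on a CM5 chip; 5′-biotin HIV-1 FSS RNA (500 nM) captured once at about 300 RU and once at about 1200 RU, against a biotin-blocked reference cell. Compound series run in (a) HBS pH 7.4 at 60 μL/min or (b) HEPES/NaCl/MgCl2/Tween-20 at 50 μL/min, each injection at least twice. For (a), ≥5 sensorgrams globally fit to a 1:1 Langmuir model; for (b), individual fits; ka, kd, KD derived.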

[2] = tested on: HIV-1 FSS RNA upper stem-loop; conditions: conditions (a) HBS buffer; ref [35]; cited from earlier work
tRNA = conditions: previously found; cited from earlier work
[3] = tested on: pseudotyped HIV-1 virions; test: Single-round infectivity assay with pseudotyped HIV-1; assay type: cell-based
HEK 293FT cells [4] = test: WST-1 cell viability assay; assay type: cell-based, human; conditions: 24 h
In short: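 HEK 293FT cells grown to 80% confluence in 96-well plates (DMEM, 10% FBS, 37 °C). Test compound (up to 0.5 mM) or sterile water control added in triplicate for 24 h at 37 °C. Premix WST-1 reagent then added for 2 h at 37 °C. Absorbance at 450 minus 690 nm, blank-corrected, plotted against concentration; mean of three with SD.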

HEK 293FT cells [5] = test: Cell permeation by fluorescence microscopy; assay type: cell-based, human; conditions: HEK 293FT, 50, 100, 200, and 500 μM for 12 h
In short: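 HEK 293FT cells grown to 80% confluence at 37 °C, 5% CO2, in DMEM with 10% FBS and 1% penicillin-streptomycin. Cells exposed to test compound for 12 h (methods give 50 μM; the text lists 50–500 μM). Washed twice with PBS to remove surface-bound compound, then imaged in buffer by fluorescence microscopy with 358-nm excitation and 460-nm emission filters.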

[6] = tested on: pDualHIV(0) transfected HEK 293FT cells; test: Dual-luciferase control assay, pDualHIV; assay type: cell-based, human
In short: (§1)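 HEK 293FT cells plated at 1.5 × 10^4 cells/well 6 h before transfection, in DMEM with 10% FBS. Transfected with 0.2 μg reporter plasmid (lipofectamine 2000). At 5 h, test compound (0–50 μM) added in triplicate for 36 h at 37 °C. Cells PBS-washed and lysed; Rluc and Fluc read by dual-luciferase assay. Fluc/Rluc ratio expressed relative to untreated cells, set to 100%.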

[7] = tested on: Gag:Gag-Pol ratio in pseudotyped virions; test: Western blot of isolated viral particles for RT and p24; assay type: cell-based, HIV-1; conditions: for RT in unprocessed Gag-Pol (p160) relative to mature RT (p66 + p51) / amount of RT relative to capsid protein p24: Western blot of viral particles; for amount of RT relative to capsid protein p24: as a function of added compound
In short: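 HEK293T producer cells co-transfected with env-deleted, GFP-carrying HIV-1NL4–3 proviral vector and VSV-G vector (1:0.5, Fugene HD). Test compound added 4 h post-transfection; virions collected from media at 24 h through a 0.45-μm filter. Equal p24-ELISA loads were pelleted through a 20% sucrose cushion at 100,000g, then Western blotted for RT and p24.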

HTLV-2 FSS RNA = test: SPR binding to HTLV-2 FSS RNA; conditions: concentrations up to 3 μM; HBS buffer
In short: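 SPR on a CM5 chip with about 2000 RU streptavidin, immobilized by EDC/NHS. 5′-Biotin HTLV-2 FSS RNA (500 nM) captured to about 300–1200 RU; the biotin-blocked flow cell served as reference. Test compound flowed at varying concentrations in HBS (0.01 M HEPES, 0.150 M NaCl, pH 7.4) at 60 μL/min. Each concentration injected at least twice; sensorgrams reference-subtracted and blank-corrected.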

HIV-1 FSS DNA = test: Fluorescence titration with HIV-1 FSS DNA; assay type: binding; conditions: by fluorescence
In short: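 Fluorescence titration in 20 mM HEPES, 150 mM NaCl, with test compound at 1 μM. HIV-1 FSS RNA (10 μM stock) or FSS DNA (40 μM stock) titrated in. Each addition mixed, then 10 min to equilibrate. Benzo[g]quinoline fluorescence quenching read three times, 1 min apart, and corrected for dilution to give KD. Selectivity compares the FSS RNA and FSS DNA KDs.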

[8] = tested on: HIV-1 FSS-dependent −1 frameshifting in HEK 293FT cells; test: Dual-luciferase frameshift assay, pDualHIV; assay type: cell-based, human; conditions: pDualHIV(−1)
In short: as §1

HIV-1 FSS RNA = conditions: read-out: KD for HIV-1 FSS; ref [31]; cited from earlier work
[9] = conditions (a) HBS buffer (0.01 M HEPES, 0.150 M NaCl, pH = 7.4), global fit
[10] = conditions (b) 20 mM HEPES, 150 mM NaCl, 5 mM MgCl2, 0.005% Tween-20

With “2-ethyl benzo[g]quinoline carboxylic acid” the “binding to HIV-1 FSS RNA by SPR (qualitative)” value [1] was “No binding was observed”.

In the case of `CCc1nc2ccccc2cc1C(=O)N[C@@H](C/C=C/C[C@H](NC(=O)c1cc2ccccc2nc1CC)C(=O)N1CCC[C@H]1C(=O)N[C@@H](Cc1ccccc1)C(=O)NCCCN)C(=O)N1CCC[C@H]1C(=O)N[C@@H](Cc1ccccc1)C(=O)NCCCN` [Compound 3], the “association rate, ka” value [2] is given as 1.62 × 10^3 M^–1s^-1, the dissociation rate kd [2] is given as 7.5 × 10^–3 s^–1 and the “affinity for tRNA” value (tRNA) is given as “no measurable affinity”. The “activity in pseudotyped HIV-1 assay” value ([3]; preliminary experiments (data not shown)) was “no activity”.

With `CCc1nc2cc3ccccc3cc2cc1C(=O)N[C@@H](C/C=C\C[C@H](NC(=O)c1cc2cc3ccccc3cc2nc1CC)C(=O)N1CCC[C@H]1C(=O)N[C@@H](Cc1ccccc1)C(=O)NCCCN)C(=O)N1CCC[C@H]1C(=O)N[C@@H](Cc1ccccc1)C(=O)NCCCN` [Compound 4] the “increased affinity over 2 and 3” value [1] was “approximately 50 fold”, the “association rate, ka” value [1, 9] was “(4.25 ± 0.22) × 10^4 M^–1s^-1” and the dissociation rate kd [1, 9] was “(4.11 ± 0.02) × 10^–3 s^–1”. For the same compound, the “association rate, ka” value [1, 10] was “(2.17 ± 0.77) × 10^4 M^–1s^-1”, the dissociation rate kd [1, 10] was “(1.35 ± 0.03) × 10^–3 s^–1” and the Kd ([1]; read-out: affinity (KD) for HIV-1 FSS by SPR, HBS buffer) was 89 nM. For the same compound, the “concentrations at which no significant toxicity occurred” value (HEK 293FT cells [4]) was “below 60 μM”, the “cell penetration (internalization)” value (HEK 293FT cells [5]) was “internalized” and the “change in Fluc to Rluc ratio relative to untreated cells” value [6] was “No change”. For the same compound, the “lower concentration than RG501 for roughly equivalent increase in RT” value [7] was 37.5 fold, the “RT in unprocessed Gag-Pol (p160) relative to mature RT (p66 + p51)” value [7] was “increased significantly” and the “amount of RT relative to capsid protein p24” value [7] was “increasing amounts of RT”. For the same compound, the “binding to HTLV-2 FSS by SPR” value (HTLV-2 FSS RNA) was “no binding was observed”.

For `CCc1nc2cc3ccccc3cc2cc1C(=O)N[C@@H](C/C=C/C[C@H](NC(=O)c1cc2cc3ccccc3cc2nc1CC)C(=O)N1CCC[C@H]1C(=O)N[C@@H](Cc1ccccc1)C(=O)NCCCN)C(=O)N1CCC[C@H]1C(=O)N[C@@H](Cc1ccccc1)C(=O)NCCCN` [Compound 5], the “increased affinity over 2 and 3” value [1] was “approximately 50 fold”, the “association rate, ka” value [1, 9] was “(3.99 ± 0.37) × 10^4 M^–1s^-1” and the dissociation rate kd [1, 9] was “(3.75 ± 0.12) × 10^–3 s^–1”. For the same compound, the “association rate, ka” value [1, 10] was “(3.68 ± 1.45) × 10^4 M^–1s^-1”, the dissociation rate kd [1, 10] was “(3.46 ± 2.05) × 10^–3 s^–1” and the “concentrations at which no significant toxicity occurred” value (HEK 293FT cells [4]) was “below 60 μM”. The “cell penetration (internalization)” value (HEK 293FT cells [5]) was “internalized”, the “change in Fluc to Rluc ratio relative to untreated cells” value [6] was “No change” and the “lower concentration than RG501 for roughly equivalent increase in RT” value [7] was 37.5 fold. The “RT in unprocessed Gag-Pol (p160) relative to mature RT (p66 + p51)” value [7] was “increased significantly”, the “amount of RT relative to capsid protein p24” value [7] was “increasing amounts of RT” and the “selectivity for FSS RNA vs FSS DNA” value (HIV-1 FSS DNA) was “no selectivity”. For the same compound, the “binding to HTLV-2 FSS by SPR” value (HTLV-2 FSS RNA) was “no binding was observed”.

In the case of `C=CC[C@H](NC(=O)c1cc2cc3ccccc3cc2nc1CC)C(=O)N1CCC[C@H]1C(=O)N[C@@H](Cc1ccccc1)C(=O)NCCCN` [Compound 6], the “weaker binding / decrease in affinity relative to dimers 4 and 5” value [1] is reported as 200 fold, the “association rate, ka” value [1, 9] is reported as “(1.16 ± 0.06) × 10^3 M^–1s^-1” and the dissociation rate kd [1, 9] is reported as “(2.25 ± 0.01) × 10^–2 s^–1”.

In the case of `CCc1nc2cc3ccccc3cc2cc1C(=O)N[C@@H](C/C=C\C[C@H](N)C(=O)N1CCC[C@H]1C(=O)N[C@@H](Cc1ccccc1)C(=O)NCCCN)C(=O)N1CCC[C@H]1C(=O)N[C@@H](Cc1ccccc1)C(=O)NCCCN` [Compound 7], the “weaker binding / decrease in affinity relative to dimers 4 and 5” value [1] is reported as “approximately 200 fold”, the “association rate, ka” value [1, 9] is reported as “(4.58 ± 1.27) × 10^3 M^–1s^-1” and the dissociation rate kd [1, 9] is reported as “(1.21 ± 0.00) × 10^–2 s^–1”.

With `CCc1nc2cc3ccccc3cc2cc1C(=O)N[C@@H](C/C=C/C[C@H](N)C(=O)N1CCC[C@H]1C(=O)N[C@@H](Cc1ccccc1)C(=O)NCCCN)C(=O)N1CCC[C@H]1C(=O)N[C@@H](Cc1ccccc1)C(=O)NCCCN` [Compound 8] the “weaker binding / decrease in affinity relative to dimers 4 and 5” value [1] was 30 fold, the “association rate, ka” value [1, 9] was “(7.71 ± 4.9) × 10^3 M^–1s^-1” and the dissociation rate kd [1, 9] was “(1.63 ± 1.12) × 10^–1 s^–1”.

With `NCCCNC(=O)[C@H](Cc1ccccc1)NC(=O)[C@@H]1CCCN1C(=O)[C@@H](N)C/C=C/C[C@H](N)C(=O)N1CCC[C@H]1C(=O)N[C@@H](Cc1ccccc1)C(=O)NCCCN` [Compound 10] the “binding to HIV-1 FSS RNA by SPR (qualitative)” value [1] was “completely abrogated binding”, the “association rate, ka” value ([1]; conditions a, b (both buffers)) was “none obsd” and the “dissociation constant, KD” value ([1]; conditions a, b (both buffers)) was “none obsd”. For the same compound, the dissociation rate kd ([1]; conditions a, b (both buffers)) was “none obsd”, the “increase in Fluc to Rluc ratio (−1 PRF)” value ([8]; at 50 μM, 36 h) was “no significant effect” and the decrease in infectivity ([3]; 40 μM, producer cells treated) was “modest decrease”.

With `CCc1nc2cc3ccccc3cc2cc1C(=O)N[C@@H](CSSC[C@H](NC(=O)c1cc2cc3ccccc3cc2nc1CC)C(=O)N1CCC[C@H]1C(=O)N[C@@H](Cc1ccccc1)C(=O)NCCCN)C(=O)N1CCC[C@H]1C(=O)N[C@@H](Cc1ccccc1)C(=O)NCCCN` [Compound 11] the “weaker binding / decrease in affinity relative to dimers 4 and 5” value [1] was roughly 7 fold, the “association rate, ka” value [1, 9] was “(1.07 ± 0.07) × 10^4 M^–1s^-1” and the dissociation rate kd [1, 9] was “(7.92 ± 0.53) × 10^–3 s^–1”. For the same compound, the “concentrations at which compound proved toxic” value (HEK 293FT cells [4]) was “above 10 μM”, the “cell penetration (internalization)” value (HEK 293FT cells [5]) was “internalized” and the “stimulation of HIV-1 frameshifting” value ([8]; concentrations above 10 µM not examined) was “approximately 25%”. For the same compound, the “binding to HTLV-2 FSS by SPR” value (HTLV-2 FSS RNA) was “no binding was observed”.

For `COc1cccc2c1C(=O)c1c(O)c3c(c(O)c1C2=O)C[C@@](O)(C(=O)CO)C[C@@H]3O[C@H]1C[C@H](N)[C@H](O)[C@H](C)O1` [Doxorubicin], the Kd (HIV-1 FSS RNA) is given as 2800 nM.
